This note sets out measurements from ChEMBL document CHEMBL1154031, “Glycolipid ester-type heterodimers from Ipomoea tyrianthina and their pharmacological activity” (Bioorg Med Chem Lett, 2009).

The subject of assay [1] is Brain. Put plainly: Increase in glutamic acid release in mouse cortical brain slice assessed per mg of protein at 20 ug/mL upto 180 seconds. It counts as functional. In a few lines:
(§1)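 Anterior cortex slices (250-300 um) cut by hand after decapitation, held at 4 °C in oxygenated modified Krebs-Ringer (pH 7.4) with amino-oxyacetic acid 10.0 uM, then 10 min in basal medium at 37 °C. Compound at a final 20.0 ug/mL; aliquots sampled at 0.5-3.0 min. GABA and glutamate measured by HPLC after O-phthaldialdehyde derivatization and expressed per mg slice protein. Untreated control; mean ± SEM, 3 independent experiments.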

The test system of assay [2] is Mycobacterium tuberculosis. The assay is described as follows: Antimycobacterial activity against Mycobacterium tuberculosis by microplate blue alamar assay. It counts as functional. In a few lines:
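Modified microplate Alamar Blue assay (MABA) against M. tuberculosis. Pure compounds tested over 100.00 to 3.13 µg/mL. Activity recorded as the minimal inhibitory concentration (MIC).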

Assay [3] relates to Aorta. The assay is described as follows: Vasorelaxation activity in Wistar rat endothelium-intact thoracic aortic ring assessed as inhibition of noradrenaline-induced contraction. It is filed as functional, tissue-based. In a few lines:
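Thoracic aortic rings (3-5 mm) with endothelium intact, held at 3 g tension in Krebs solution at 37 °C, pH 7.4, gassed O2/CO2 19:1. Isometric tension recorded. Rings precontracted with noradrenaline 0.3 uM, then given cumulative concentrations. Relaxation taken from tone before and after addition. Vehicle and positive control run in parallel.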

In assay [4] the test system is Aorta. The assay is described as follows: Vasorelaxation activity in Wistar rat endothelium-removed thoracic aortic ring assessed as inhibition of noradrenaline-induced contraction. It counts as functional, tissue-based. The gist of the method:
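Endothelium removed from the rings, confirmed by absence of relaxation to carbachol 1 uM. Rings held at 3 g in oxygenated Krebs (37 °C, pH 7.4) and precontracted with noradrenaline 0.3 uM. Cumulative concentration-response curves recorded isometrically. Relaxation calculated by comparing tone before and after compound addition.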

Assay [5] relates to Brain. Put plainly: Increase in GABA release in mouse cortical brain slice at 20 ug/mL upto 180 seconds. It counts as functional, tissue-based. The gist of the method: as §1
In assay [6] the test system is Brain. The assay is described as follows: Increase in GABA release in mouse cortical brain slice at 20 ug/mL after 30 seconds. It is filed as functional, tissue-based. In a few lines:
as §1

In brackets after ≈: the same amount, converted by molar mass. Activity calls are given as the source filed them. The rule behind the calls is not given here.

In assay [1], `CCCCCC1CCCCCCCCCC(=O)O[C@@H]2[C@@H](O[C@@H]3O[C@@H](C)[C@H](OC(=O)CCCCCCCCC[C@@H](CCCCC)O[C@@H]4O[C@H](C)[C@@H](O)[C@H](O)[C@H]4O[C@@H]4O[C@H](CO)[C@@H](O)[C@H](O)[C@H]4O[C@@H]4O[C@@H](C)[C@H](O[C@@H]5O[C@H](C)[C@@H](OC(=O)C(C)CC)[C@H](O)[C@H]5O)C(O)C4OC(=O)C(C)C(C)O)[C@@H](O)[C@@H]3O)[C@H](C)O[C@@H](O[C@H]3[C@H](O[C@H]4[C@H](O1)O[C@H](C)[C@@H](O)[C@@H]4O)O[C@H](COC(=O)C(C)C(C)O)[C@@H](O)[C@@H]3O)[C@@H]2OC(=O)C(C)C(C)O` (stereo partly drawn) [TYRIANTHIN A] returned an Activity of 100 pmol. The same molecule yielded an MIC in assay [2] of 100 µg/mL (≈ 47.7 µM). The Emax in assay [3] came to 81.8%. The IC50 in assay [3] was found to be 240 nM. The outcome in assay [4] was inactive. For the same molecule, the result in assay [5] and in assay [6] was Active.
As to `CCCCCC1CCCCCCCCCC(=O)O[C@@H]2[C@@H](O[C@@H]3O[C@@H](C)[C@H](OC(=O)CCCCCCCCC[C@@H](CCCCC)O[C@@H]4O[C@H](C)[C@@H](O)[C@H](O)[C@H]4O[C@@H]4O[C@H](CO)[C@@H](O)[C@H](O)[C@H]4O[C@@H]4O[C@@H](C)[C@H](O[C@@H]5O[C@H](C)[C@@H](O)[C@H](O)[C@H]5O)C(O)C4OC(=O)CCC)[C@@H](O)[C@@H]3O)[C@H](C)O[C@@H](O[C@H]3[C@H](O[C@H]4[C@H](O1)O[C@H](C)[C@@H](O)[C@@H]4O)O[C@H](COC(=O)C(C)C(C)O)[C@@H](O)[C@@H]3O)[C@@H]2OC(=O)C(C)C(C)O` (stereo partly drawn) [TYRIANTHIN B], the Activity in assay [1] was found to be 180 pmol. Besides, in assay [2], the MIC is 100 µg/mL (≈ 50.5 µM). The half-inhibitory concentration (IC50) in assay [3] was 140 nM. For the same molecule, the result in assay [4] and in assay [5] was inactive. Further, in assay [6], the result was Active.

For orientation: MIC means the lowest concentration found to suppress growth. Lower therefore signals inhibition by little substance. As a reminder, the Emax is the greatest response seen or fitted, relative to the assay's reference. In general, IC50 refers to the concentration at which inhibition is half-maximal.
